Laboratory results as given in ChEMBL document CHEMBL1955778, “Design and synthesis of novel 7-aminoquinazoline derivatives: antitumor and anticonvulsant activities” (Bioorg Med Chem Lett, 2012).

Tests used:
Type in all cases: functional
OVCAR-5 = assay: Growth inhibition of human OVCAR5 cells at 10 uM relative to control; details: read-out: GI
Procedure, shortened: (§1)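 Each cell line in a 60-line human tumour panel exposed to one 10 μM concentration. Growth inhibition percentage computed as 100 minus the percentage activity relative to control.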

SF-268 = assay: Growth inhibition of human SF268 cells at 10 uM relative to control; details: read-out: GI; procedure, shortened: as §1
A498 = assay: Growth inhibition of human A498 cells at 10 uM relative to control; details: read-out: GI; procedure, shortened: as §1
DU-145 = assay: Growth inhibition of human DU145 cells at 10 uM relative to control; details: read-out: GI; procedure, shortened: as §1
MCF7 = assay: Growth inhibition of human MCF7 cells at 10 uM relative to control; details: read-out: GI; procedure, shortened: as §1
Malme-3M = assay: Growth inhibition of human MALME-3M cells at 10 uM relative to control; details: read-out: GI; procedure, shortened: as §1
MDA-MB-435 = assay: Growth inhibition of human MDA-MB-435 cells at 10 uM relative to control; details: read-out: GI; procedure, shortened: as §1
HCC 2998 = assay: Growth inhibition of human HCC2998 cells at 10 uM relative to control; details: read-out: GI; procedure, shortened: as §1
Mus musculus [1] = assay: Anticonvulsant activity in mouse assessed as protection against maximal electroshock-induced seizure at 1 mmol/kg, ip administered 30 min prior to maximal electroshock-challenge measured after 60 mins relative to control
SK-MEL-5 = assay: Growth inhibition of human SK-MEL-5 cells at 10 uM relative to control; details: read-out: GI; procedure, shortened: as §1
T47D = assay: Growth inhibition of human T47D cells at 10 uM relative to control; details: read-out: GI
Procedure, shortened: (§2)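 Single-dose screen across the 60-cell-line human tumor panel at 10 μM. Growth inhibition is reported as a percentage, taken as 100 minus the % growth relative to untreated control.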

NCI-H460 = assay: Growth inhibition of human NCI-H460 cells at 10 uM relative to control; details: read-out: GI; procedure, shortened: as §1
UACC-62 = assay: Growth inhibition of human UACC62 cells at 10 uM relative to control; details: read-out: GI; procedure, shortened: as §2
Mus musculus [2] = assay: Anticonvulsant activity in mouse assessed as protection against pentylenetetrazol-induced seizure at 1 mmol/kg, ip administered 30 min prior to pentylenetetrazol-challenge measured after 60 mins relative to control
SK-MEL-28 = assay: Growth inhibition of human SK-MEL-28 cells at 10 uM relative to control; details: read-out: GI; procedure, shortened: as §1
NCI-H322M = assay: Growth inhibition of human NCI-H322M cells at 10 uM relative to control; details: read-out: GI; procedure, shortened: as §1
SF-539 = assay: Growth inhibition of human SF539 cells at 10 uM relative to control; details: read-out: GI; procedure, shortened: as §1
K562 = assay: Growth inhibition of human K562 cells at 10 uM relative to control; details: read-out: GI; procedure, shortened: as §1
NCI-H226 = assay: Growth inhibition of human NCI-H226 cells at 10 uM relative to control; details: read-out: GI; procedure, shortened: as §1
Mus musculus [3] = assay: Anticonvulsant activity in mouse assessed as protection against strychnine-induced seizure at 1 mmol/kg, ip administered 30 min prior to strychnine-challenge measured after 60 mins relative to control
OVCAR-8 = assay: Growth inhibition of human OVCAR8 cells at 10 uM relative to control; details: read-out: GI; procedure, shortened: as §1
HCT-15 = assay: Growth inhibition of human HCT15 cells at 10 uM relative to control; details: read-out: GI; procedure, shortened: as §1
OVCAR-3 = assay: Growth inhibition of human OVCAR3 cells at 10 uM relative to control; details: read-out: GI; procedure, shortened: as §1
HOP-62 = assay: Growth inhibition of human HOP62 cells at 10 uM relative to control; details: read-out: GI; procedure, shortened: as §1
A549 = assay: Growth inhibition of human A549 cells at 10 uM relative to control; details: read-out: GI; procedure, shortened: as §1
PC-3 = assay: Growth inhibition of human PC3 cells at 10 uM relative to control; details: read-out: GI; procedure, shortened: as §1
MDA-MB-231 = assay: Growth inhibition of human MDA-MB-231 cells at 10 uM relative to control; details: read-out: GI; procedure, shortened: as §1
SK-OV-3 = assay: Growth inhibition of human SKOV3 cells at 10 uM relative to control; details: read-out: GI; procedure, shortened: as §1

Cc1ccccc1-n1c(C)nc2cc(NC(=O)c3ccc(Cl)cc3)ccc2c1=O gave an inhibition of growth at 10 µM (OVCAR-5) of 24.1%, an inhibition of growth at 10 µM (SF-268) of 32.3% and an inhibition of growth at 10 µM (A498) of 39.4%. The inhibition of growth at 10 µM (DU-145) was 12.4%, the inhibition of growth at 10 µM (MCF7) was 42.2% and the inhibition of growth at 10 µM (Malme-3M) was 56.5%. The inhibition of growth at 10 µM (MDA-MB-435) was 56.4%, the inhibition of growth at 10 µM (HCC 2998) was 19.1% and the Activity (Mus musculus [1]) was 50%. It also gave an inhibition of growth at 10 µM (SK-MEL-5) of 99.1%, an inhibition of growth at 10 µM (T47D) of 71% and an inhibition of growth at 10 µM (NCI-H460) of 27.5%. The inhibition of growth at 10 µM (UACC-62) was 57.8%, the Activity (Mus musculus [2]) was 0% and the inhibition of growth at 10 µM (SK-MEL-28) was 20.4%. The inhibition of growth at 10 µM (NCI-H322M) was 6%, the inhibition of growth at 10 µM (SF-539) was 31.8% and the inhibition of growth at 10 µM (K562) was 44.2%. It also gave an inhibition of growth at 10 µM (NCI-H226) of 12%, an Activity (Mus musculus [3]) of 0% and an inhibition of growth at 10 µM (OVCAR-8) of 16%. It also gave an inhibition of growth at 10 µM (HCT-15) of 36.3%, an inhibition of growth at 10 µM (OVCAR-3) of 41.1% and an inhibition of growth at 10 µM (HOP-62) of 3%. The inhibition of growth at 10 µM (A549) was 27.8%, the inhibition of growth at 10 µM (PC-3) was 39.8% and the inhibition of growth at 10 µM (MDA-MB-231) was 42.7%. It also gave an inhibition of growth at 10 µM (SK-OV-3) of 16.8%.
